Activity calls are given as the source filed them. No cut-off for these calls is given here.

In experiment [1] the test system is A498. Briefly: Induction of cell cycle arrest in human A498 cells assessed as accumulation at G2/M phase incubated for 24 hrs by propidium iodide based flow cytometry analysis (reference value: 18 %). The format is functional. Summed up: (§1)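 Cells at 1 × 10^5/mL treated with 0.75 or 1.5 μM compound or DMSO (negative control) for 24 h, harvested and washed in PBS. Fixed by dropwise ice-cold 80% ethanol with vortexing, held overnight, washed twice, PI-stained 20 min in the dark. Phase distribution read by flow cytometry.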
(A flow cytometer gives signals particle by particle.)

The subject of experiment [2] is A498. Briefly: Induction of apoptosis in human A498 cells assessed as activation of caspase-8 measured after 24 hrs by ELISA relative to control. It counts as functional.
In another experiment the test system is KG-1. Briefly: Growth inhibition of human KG-1 cells at 10 uM incubated for 24 hrs by MTT assay relative to control. The note with it: KG-1, 24 h. It counts as functional. The essentials: (§2)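 Cells seeded at 1 × 10^4 per well, cultured overnight, then exposed to 10 μM compound or DMSO (negative control) for 24 h. After a PBS wash, MTT (2 mg/ml) was added for 4 h at 37°C and formazan dissolved in DMSO. OD read at 570 nm. Growth inhibition = 1 − (OD treated/OD control); at least three independent experiments.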

Experiment [3] concerns A498. Briefly: Induction of apoptosis in human A498 cells at 0.75 to 1.5 uM measured after 24 hrs by Annexin-V/propidium iodide staining based flow cytometry relative to control. It counts as functional. The note with it: dose 0.75-1.5 µM. Summed up:
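Cells in supplemented medium with 10% FBS at 37 °C, 5% CO2, exposed to 0.75 or 1.5 μM compound, or DMSO as negative control, for 24 h. Apoptosis assessed by annexin V/PI staining per kit instructions, then flow cytometry; apoptotic cell percentage quantified against control.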

Experiment [4] concerns A498. The experiment can be described thus: Antiproliferative activity against human A498 cells assessed as cell growth inhibition incubated for 24 hrs by MTT assay. The format is functional, cell-based. The note with it: A498, 24 h. Background: Formazan colour is commonly taken as a measure of viable cells.
Experiment [5] relates to A498. Briefly: Induction of apoptosis in human A498 cells assessed as activation of caspase-3 measured after 24 hrs by ELISA relative to control. It counts as functional. The essentials:
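A-498 lysates were assayed for active caspase-3 protein by ELISA. Samples or standards were incubated 2 h at room temperature, then caspase-3 (active) detection antibody for 1 h, anti-rabbit IgG-HRP for 30 min, and chromogen for 30 min. After the stop solution, the plate was read and values were taken from a fitted standard curve in pg/ml versus a negative control.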
(In an ELISA, binding on a coated surface is turned into a signal by an enzyme label.)

Experiment [6] concerns the target T1, Histone deacetylase 2 (Homo sapiens, UniProt Q92769). The experiment can be described thus: Inhibition of HDAC2 in human A498 cells assessed as reduction in HDAC2 expression by Western blot analysis. The format is cell-based. Summed up: (§3)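 40 μg protein (Bradford) resolved by SDS-PAGE, transferred to PVDF, blocked 1 h in milk or BSA. Primary antibody overnight, HRP secondary 1 h, ECL detection; β-actin as loading control.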

Experiment [7] concerns the target Signal transducer and activator of transcription 3 (Homo sapiens) (UniProt P40763). Briefly: Inhibition of STAT3 activation in human A498 cells measured after 24 hrs by Western blot analysis. The format is cell-based.
Another experiment has as its system HCT-116. The experiment can be described thus: Growth inhibition of human HCT-116 cells at 10 uM incubated for 24 hrs by MTT assay relative to control. The format is functional. Particulars: read-out: GI. The essentials: as §2
The next experiment concerns HT-29. Briefly: Growth inhibition of human HT-29 cells at 10 uM incubated for 24 hrs by MTT assay relative to control. It counts as functional. The note with it: read-out: GI. Summed up:
as §2

The subject of experiment [8] is CAKI-1. Briefly: Induction of cell cycle arrest in human CAKI-1 cells assessed as decrease in cell population at G1 phase at 1.5 uM incubated for 24 hrs by propidium iodide based flow cytometry analysis. It counts as functional. The essentials:
as §1

Experiment [9] concerns CAKI-1. The experiment can be described thus: Antiproliferative activity against human CAKI-1 cells assessed as cell growth inhibition incubated for 24 hrs by MTT assay. It counts as functional, cell-based. Particulars: CAKI-1, 24 h.
The target in experiment [10] is T2, Focal adhesion kinase 1 (Homo sapiens, UniProt Q05397). Briefly: Inhibition of FAK in human CAKI-1 cells assessed as reduction in FAK phosphorylation by Western blot analysis. The format is cell-based. The essentials: as §3
T2 sequence (Q05397 2-1052 limits assumed): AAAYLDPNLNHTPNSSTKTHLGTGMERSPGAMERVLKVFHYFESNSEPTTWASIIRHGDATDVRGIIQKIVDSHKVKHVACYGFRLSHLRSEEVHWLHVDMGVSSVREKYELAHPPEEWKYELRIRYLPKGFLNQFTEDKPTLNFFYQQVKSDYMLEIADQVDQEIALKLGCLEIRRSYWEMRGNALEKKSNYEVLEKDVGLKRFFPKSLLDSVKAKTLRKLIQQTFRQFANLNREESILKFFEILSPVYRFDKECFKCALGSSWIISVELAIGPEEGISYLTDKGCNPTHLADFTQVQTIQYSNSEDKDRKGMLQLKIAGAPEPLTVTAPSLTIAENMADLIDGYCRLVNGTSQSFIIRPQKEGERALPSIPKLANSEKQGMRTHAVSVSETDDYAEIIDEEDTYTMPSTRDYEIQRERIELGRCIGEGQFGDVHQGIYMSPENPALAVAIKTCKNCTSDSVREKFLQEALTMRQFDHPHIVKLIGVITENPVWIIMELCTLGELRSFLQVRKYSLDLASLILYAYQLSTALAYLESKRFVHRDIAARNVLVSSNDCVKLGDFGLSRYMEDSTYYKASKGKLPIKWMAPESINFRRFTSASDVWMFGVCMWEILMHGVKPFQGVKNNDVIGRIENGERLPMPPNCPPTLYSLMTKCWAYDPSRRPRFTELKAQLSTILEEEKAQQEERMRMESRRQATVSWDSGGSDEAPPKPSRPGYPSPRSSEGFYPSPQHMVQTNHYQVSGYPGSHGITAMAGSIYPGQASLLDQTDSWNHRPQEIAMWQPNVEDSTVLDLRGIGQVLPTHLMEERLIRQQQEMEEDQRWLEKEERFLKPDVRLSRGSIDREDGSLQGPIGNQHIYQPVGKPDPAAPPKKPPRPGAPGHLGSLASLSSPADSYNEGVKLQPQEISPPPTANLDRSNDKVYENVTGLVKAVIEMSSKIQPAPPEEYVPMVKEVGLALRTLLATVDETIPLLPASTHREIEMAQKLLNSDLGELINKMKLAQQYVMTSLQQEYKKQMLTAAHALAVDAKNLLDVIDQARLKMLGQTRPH
In experiment [11] the target is T1, Histone deacetylase 2. Briefly: Inhibition of HDAC2 in human A498 cells assessed as reduction in HDAC2 expression pretreated for 12 weeks followed by treatment for last 24 hrs by Western blot analysis. It counts as cell-based. The note with it: time 85.0 day.
For experiment [12], the target named is T2, Focal adhesion kinase 1. Briefly: Inhibition of FAK in human A498 cells assessed as reduction in FAK phosphorylation by Western blot analysis. The format is cell-based. The essentials: as §3
Experiment [13] concerns CAKI-1. The experiment can be described thus: Growth inhibition of human CAKI-1 cells at 10 uM incubated for 24 hrs by MTT assay relative to control. The format is functional. The note with it: read-out: GI. The essentials:
as §2

For experiment [14], the target named is T3, Protein deacetylase HDAC6 (Homo sapiens, UniProt Q9UBN7).
T3 sequence (Q9UBN7 whole entry): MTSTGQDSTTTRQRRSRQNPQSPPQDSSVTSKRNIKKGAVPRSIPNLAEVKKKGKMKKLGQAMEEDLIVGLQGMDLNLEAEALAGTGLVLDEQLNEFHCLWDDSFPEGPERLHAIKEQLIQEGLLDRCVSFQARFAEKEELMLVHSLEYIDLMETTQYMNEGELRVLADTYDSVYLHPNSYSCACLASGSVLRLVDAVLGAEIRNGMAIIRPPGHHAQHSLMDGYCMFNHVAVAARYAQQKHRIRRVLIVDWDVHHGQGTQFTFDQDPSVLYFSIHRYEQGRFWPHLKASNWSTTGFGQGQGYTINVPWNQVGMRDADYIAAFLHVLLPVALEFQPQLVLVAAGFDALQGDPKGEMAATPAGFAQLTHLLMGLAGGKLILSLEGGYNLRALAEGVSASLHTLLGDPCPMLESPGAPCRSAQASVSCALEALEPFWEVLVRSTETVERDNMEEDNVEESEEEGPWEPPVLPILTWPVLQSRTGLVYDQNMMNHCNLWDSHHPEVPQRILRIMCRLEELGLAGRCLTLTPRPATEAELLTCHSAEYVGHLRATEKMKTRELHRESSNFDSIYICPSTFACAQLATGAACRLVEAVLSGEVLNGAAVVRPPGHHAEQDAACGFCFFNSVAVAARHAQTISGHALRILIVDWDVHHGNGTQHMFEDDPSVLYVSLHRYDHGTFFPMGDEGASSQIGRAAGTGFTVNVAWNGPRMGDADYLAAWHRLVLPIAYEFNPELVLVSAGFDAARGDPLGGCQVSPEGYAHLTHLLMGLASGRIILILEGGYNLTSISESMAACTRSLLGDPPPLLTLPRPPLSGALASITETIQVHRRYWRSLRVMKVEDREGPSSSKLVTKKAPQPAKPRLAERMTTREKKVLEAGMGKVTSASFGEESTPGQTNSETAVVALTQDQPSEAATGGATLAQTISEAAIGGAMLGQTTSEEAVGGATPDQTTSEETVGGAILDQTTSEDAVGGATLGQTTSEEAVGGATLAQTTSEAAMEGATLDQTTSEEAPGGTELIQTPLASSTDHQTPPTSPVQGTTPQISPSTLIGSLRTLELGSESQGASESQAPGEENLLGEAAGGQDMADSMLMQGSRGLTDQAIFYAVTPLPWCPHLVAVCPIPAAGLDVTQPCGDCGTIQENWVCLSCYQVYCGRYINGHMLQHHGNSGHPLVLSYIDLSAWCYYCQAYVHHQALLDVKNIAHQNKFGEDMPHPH
Briefly: Inhibition of human full-length recombinant HDAC6 preincubated for 5 mins followed by HDAC substrate addition and further incubated for 45 mins by fluorescence microplate reader assay.

T1 sequence (Q92769 whole entry): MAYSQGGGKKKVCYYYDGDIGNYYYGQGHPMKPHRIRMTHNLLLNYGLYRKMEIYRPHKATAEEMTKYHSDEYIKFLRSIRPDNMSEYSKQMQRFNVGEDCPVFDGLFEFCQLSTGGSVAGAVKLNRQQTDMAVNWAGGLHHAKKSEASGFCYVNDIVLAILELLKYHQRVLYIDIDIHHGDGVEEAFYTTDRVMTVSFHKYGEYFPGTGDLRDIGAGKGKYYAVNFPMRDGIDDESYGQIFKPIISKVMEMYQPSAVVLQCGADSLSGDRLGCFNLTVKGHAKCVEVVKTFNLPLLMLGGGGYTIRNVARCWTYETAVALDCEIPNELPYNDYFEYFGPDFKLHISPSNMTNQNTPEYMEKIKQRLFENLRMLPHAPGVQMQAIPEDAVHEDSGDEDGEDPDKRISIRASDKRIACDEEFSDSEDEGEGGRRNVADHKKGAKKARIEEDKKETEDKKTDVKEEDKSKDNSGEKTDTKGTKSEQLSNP
Sequence of Signal transducer and activator of transcription 3 (Homo sapiens) (P40763 whole entry): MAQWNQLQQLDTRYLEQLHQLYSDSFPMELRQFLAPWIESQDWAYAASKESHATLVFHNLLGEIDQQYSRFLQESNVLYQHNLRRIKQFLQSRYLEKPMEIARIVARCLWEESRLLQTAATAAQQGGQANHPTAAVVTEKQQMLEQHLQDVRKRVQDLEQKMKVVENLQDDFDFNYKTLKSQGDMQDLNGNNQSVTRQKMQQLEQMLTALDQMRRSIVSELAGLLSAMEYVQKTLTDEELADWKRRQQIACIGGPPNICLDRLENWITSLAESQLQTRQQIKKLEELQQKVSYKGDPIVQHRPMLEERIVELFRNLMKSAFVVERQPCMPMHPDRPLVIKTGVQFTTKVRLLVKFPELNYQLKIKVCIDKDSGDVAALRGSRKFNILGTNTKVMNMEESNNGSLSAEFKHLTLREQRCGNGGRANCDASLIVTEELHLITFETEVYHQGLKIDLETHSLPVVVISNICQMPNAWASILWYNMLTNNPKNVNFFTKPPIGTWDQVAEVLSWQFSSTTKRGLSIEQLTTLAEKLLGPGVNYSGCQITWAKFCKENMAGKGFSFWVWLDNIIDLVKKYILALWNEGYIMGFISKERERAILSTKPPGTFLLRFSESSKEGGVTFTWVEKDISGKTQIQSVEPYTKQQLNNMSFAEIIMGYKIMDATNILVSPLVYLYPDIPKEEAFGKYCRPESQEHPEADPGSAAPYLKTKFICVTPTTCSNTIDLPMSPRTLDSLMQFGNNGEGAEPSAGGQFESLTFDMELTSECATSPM

Consider `Cn1c(SCCCCCC(=O)NO)nnc1-c1ccncc1`, for which the figures for the Activity in the experiment on A498 [1] and in the experiment on A498 [3] were 65% and 50%, respectively. Moreover, the “fold change (FC)” value in the experiment on A498 [2] was 3; in the experiment on A498 [5], 11. The compound further displayed an inhibition in vitro at 10 µM in the experiment on KG-1 of 84.2%. Besides, the IC50 (in general, the concentration needed to halve the response being measured) is 0.95 µM with A498 [4], 1.23 µM in the experiment with CAKI-1 [9] and 13.9 µM in experiment [14]. In addition, the inhibition entry (at Histone deacetylase 2 [6]; in experiment [7]; on Focal adhesion kinase 1 [10]; at Histone deacetylase 2 [11]; on Focal adhesion kinase 1 [12]) was “Active” in each case. The inhibition of growth at 10 µM is 60.1% in the experiment on HCT-116, 68.3% with HT-29 and 98.1% with CAKI-1 [13]. In the experiment on CAKI-1 [8], the outcome was Active.

These data come from ChEMBL document CHEMBL4823270, “A first-in-class anticancer dual HDAC2/FAK inhibitors bearing hydroxamates/benzamides capped by pyridinyl-1,2,4-triazoles” (Eur J Med Chem, 2021).
